Source: article PMC4324418 (ACS Chemical Neuroscience, 2014)
pKi: −log10 of the molar value.

What was measured:
[1] = target: T1, guinea pig adenosine transporter (Cavia porcellus, UniProt H0V4R7); experiment: Cerep panel, displacement of [3H]NTBI binding
T1 sequence (H0V4R7 1-461): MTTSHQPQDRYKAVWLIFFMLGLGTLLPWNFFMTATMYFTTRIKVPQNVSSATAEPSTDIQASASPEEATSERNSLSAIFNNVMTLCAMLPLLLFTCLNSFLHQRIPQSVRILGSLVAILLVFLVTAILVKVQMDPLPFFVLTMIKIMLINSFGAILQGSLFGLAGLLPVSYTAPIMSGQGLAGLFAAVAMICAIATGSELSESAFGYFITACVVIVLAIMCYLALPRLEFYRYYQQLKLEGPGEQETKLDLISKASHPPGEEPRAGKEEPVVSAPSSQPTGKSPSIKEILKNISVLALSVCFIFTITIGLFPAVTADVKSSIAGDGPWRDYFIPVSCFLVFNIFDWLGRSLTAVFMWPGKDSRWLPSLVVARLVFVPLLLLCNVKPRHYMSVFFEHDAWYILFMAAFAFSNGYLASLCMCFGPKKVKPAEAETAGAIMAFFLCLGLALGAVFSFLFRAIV

rat M4 receptor = target: T2, rat M4 receptor (Rattus norvegicus, UniProt P08485); experiment: Progressive fold-shift of ACh concentration-response curve; format: cell-based; settings: operational model of allosterism
T2 sequence (P08485 1-478): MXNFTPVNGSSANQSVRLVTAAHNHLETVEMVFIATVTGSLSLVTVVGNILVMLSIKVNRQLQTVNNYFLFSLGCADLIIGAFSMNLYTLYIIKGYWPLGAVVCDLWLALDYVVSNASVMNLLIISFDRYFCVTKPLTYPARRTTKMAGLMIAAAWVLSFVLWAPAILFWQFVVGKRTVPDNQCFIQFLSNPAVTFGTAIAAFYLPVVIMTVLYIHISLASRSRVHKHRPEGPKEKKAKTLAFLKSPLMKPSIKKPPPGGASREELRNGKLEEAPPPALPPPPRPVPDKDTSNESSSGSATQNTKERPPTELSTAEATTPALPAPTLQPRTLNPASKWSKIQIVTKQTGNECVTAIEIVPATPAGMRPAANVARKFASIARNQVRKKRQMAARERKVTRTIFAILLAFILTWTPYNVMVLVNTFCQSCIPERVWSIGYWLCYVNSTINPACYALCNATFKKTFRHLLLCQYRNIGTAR

wild-type mice [2] = experiment: Contextual fear conditioning, one-shock paradigm; format: in vivo, mouse; settings: 3–30 mg/kg, measured 24 h later
Procedure, shortened: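 One-shock contextual conditioning used a 3 min session: 2 min habituation, one 0.4 mA shock, then 59 s before removal. Dosing was vehicle (10% Tween 80 in sterile water) or test compound at 3, 10 or 30 mg/kg IP. Mice were returned to the same chamber 24 h later, and percent time freezing was scored over 3 min.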

wild-type mice [3] = experiment: Amphetamine-induced hyperlocomotion in wild-type mice; format: in vivo, mouse; settings: WT mice, amphetamine […] SC
[4] = as above; format: in vivo, mouse; settings: mouse, brain, ip, WT mice
wild-type mice [5] = format: in vivo, mouse; settings: data not shown
Procedure, shortened: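 Wild-type mice received vehicle (10% Tween 80, IP) or test compound (30 mg/kg IP). Thirty minutes later they received saline (IP) or MK-801 (0.3 mg/kg IP).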

rat M2 receptor = experiment: Calcium mobilization, selectivity; format: cell-based
Procedure, shortened: (§1)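 Cells were seeded at 15000/well in DMEM with 10% dialyzed FBS, 20 mM HEPES and 1 mM pyruvate, then cultured overnight at 37 °C/5% CO2. M2 and M4 lines were cotransfected with Gqi5. Cells were loaded with 1 μM Fluo-4AM (HBSS, 20 mM HEPES, 2.5 mM probenecid, pH 7.4) for 50 min at 37 °C. ACh was added 140 s after test compound. Calcium signal was expressed as % of the 10 μM ACh maximum.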

[6] = Biotransformation in cryopreserved rat hepatocytes; format: in vitro ADME; settings: male, Sprague–Dawley rat (data not shown)
human M3 receptor = experiment: Calcium mobilization, selectivity; format: cell-based
Procedure, shortened: as §1

M4 KO mice = experiment: Touchscreen pairwise visual discrimination task, M4 KO mice; format: in vivo, mouse
Procedure, shortened: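 Mice aged 8–11 weeks were held at ~85% free-feeding weight, with water freely available. They were trained on touchscreen nosepoke discrimination (60 trials or 60 min) to ≥85% accuracy on 3 consecutive days. Next day: vehicle (10% Tween 80 IP) or test compound (3–30 mg/kg IP) 60 min pre-test, then saline or MK-801 (0.1–0.3 mg/kg IP) 30 min later. Mice were retested drug-free 24 h later. Analysis: ANOVA with Bonferroni tests.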

[7] = Pharmacokinetic and brain distribution studies in mice; settings: for AUC(0-t) / Cmax / Tmax: male, C57BL/6, mouse, in vivo
[8] = M4 KO, VU0467154 10.0 mg/kg IP + MK-801 0.30 mg/kg IP
[9] = M4 KO, VU0467154 10.0 mg/kg IP + vehicle

Cc1nnc2sc(C(=O)NCc3ccc(S(=O)(=O)C(F)(F)F)cc3)c(N)c2c1C [VU0467154, 5-amino-3,4-dimethyl-N-(4-((trifluoromethyl)sulfonyl)benzyl)thieno[2,3-c]pyridazine-6-carboxamide]
pKi [1]: 7.01 | efficacy cooperativity factor (log β) (rat M4 receptor): 0.91 | efficacy cooperativity factor β (rat M4 receptor): 8.17 | acquisition of contextual fear conditioning behaviors (wild-type mice [2]): dose-dependent enhancement | mean reversal of AHL (wild-type mice [3]; 0.3 mg/kg IP): 3.7% | mean reversal of AHL (wild-type mice [3]; 1 mg/kg IP): 41.6% | mean reversal of AHL (wild-type mice [3]; 3 mg/kg IP): 70.4% | mean reversal of AHL (wild-type mice [3]; 10 mg/kg IP): 81.5% | mean reversal of AHL (wild-type mice [3]; 30 mg/kg IP): 90.7% | concentration at 2.5 h ([4]; 0.3 mg/kg, mean Cbrain, 0.3 mg/kg IP, at 2.5 h postadministration): 24 nM | concentration at 2.5 h ([4]; 0.3 mg/kg, mean Cbrain,u, 0.3 mg/kg IP, 2.5 h, in vitro mouse fubrain 0.014): 0.3 nM | concentration at 2.5 h ([4]; 3 mg/kg, mean Cbrain, 3 mg/kg IP, at 2.5 h postadministration): 157 nM | concentration at 2.5 h ([4]; 3 mg/kg, mean Cbrain,u, 3 mg/kg IP, 2.5 h, in vitro mouse fubrain 0.014): 2.2 nM | concentration at 2.5 h ([4]; 10 mg/kg, mean Cbrain, 10 mg/kg IP, at 2.5 h postadministration): 398 nM | concentration at 2.5 h ([4]; 10 mg/kg, mean Cbrain,u, 10 mg/kg IP, 2.5 h, in vitro mouse fubrain 0.014): 5.6 nM | concentration at 2.5 h ([4]; 30 mg/kg, mean Cbrain,u, 30 mg/kg IP, 2.5 h, in vitro mouse fubrain 0.014): 8.1 nM | serotonin utilization in the NAS and CP (wild-type mice [5]): Neither single nor combined administration of VU0467154 with MK-801 altered serotonin utilization | potentiation of ACh response (calcium response) (rat M2 receptor): lack of a calcium response | turnover in hepatocytes [6]: low turnover | potentiation of ACh response (calcium response) (human M3 receptor): lack of a calcium response | reversal of MK-801-induced pairwise discrimination deficit (M4 KO mice; M4 KO mice): did not reverse the MK-801-induced pairwise discrimination deficit | response accuracy on the test day (M4 KO mice; M4 KO, MK-801 in combination with VU0467154 (vehicle 91%)): 64% | correct reward collection latency (M4 KO mice; [8]): 1.57 ± 0.07 s | correct touch latency (M4 KO mice; [8]): 8.45 ± 1.57 s | time to complete 60 trials (M4 KO mice; [8]): 1120 ± 95.5 s | correct reward collection latency (M4 KO mice; [9]): 3.19 ± 0.73 s | correct touch latency (M4 KO mice; [9]): 22.81 ± 8.86 s | time to complete 60 trials (M4 KO mice; [9]): 2080 ± 384.9 ^e s | AUC(0-t) ([7]; ip, 3 mg/kg): 9.2 µM·h | Cmax ([7]; ip, 3 mg/kg): 2000 nM | Tmax ([7]; ip, 3 mg/kg): 1 h | AUC(0-t) ([7]; ip, 10 mg/kg): 39 µM·h | Cmax ([7]; ip, 10 mg/kg): 5600 nM | Tmax ([7]; ip, 10 mg/kg): 0.5 h | Tmax ([7]; ip, 30 mg/kg): 0.5 h | AUC(0-t) ([7]; po, 10 mg/kg): 46 µM·h | Cmax ([7]; po, 10 mg/kg): 7600 nM | Tmax ([7]; po, 10 mg/kg): 1 h | AUC(0-t) ([7]; po, 30 mg/kg): 66 µM·h | Cmax ([7]; po, 30 mg/kg): 11000 nM | Tmax ([7]; po, 30 mg/kg): 1 h | brain AUC0–24h ([7]; mouse, IP 3 mg/kg, brain): 5.9 µM·h
